Assays:
[1] = test system: D-lactate-pyruvate pathway in Synechocystis sp. PCC 6803 cells; experiment: LC-MS quantification of intracellular pyruvate and surrounding metabolites; assay type: cell-based; conditions: 10 µM, normalized to WT
Summary of the method: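 Cells were exposed to test conjugate at final 10 µM, with untreated wild-type and Δddh strain as comparators, and sampled at 24 and 48 h. For each sample, 8 mL culture was membrane-filtered (0.2 µm) and extracted; the aqueous phase was dried and analysed by LC-MS against 1–100 µg/mL standards. Values were normalized to untreated wild-type; ≥3 replicates; ANOVA.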

[2] = test system: Synechocystis sp. PCC 6803; experiment: Growth curves; assay type: cell-based; conditions: OD730 over 72 h, triplicates
Summary of the method: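 Synechocystis subcultures in BG11 (10 mL, starting OD730 0.2) were pre-incubated 23 h, then given test conjugate from a 1 mM water stock to final 2, 4, 6, 8 or 10 µM. Controls were untreated cells and 10 µM non-specific CPP-PNA. Hour 0 was 1 h after addition. OD730 was followed over time; triplicates, mean ± SD.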

Sequence	D-lactate level at 24 h ([1]; 24 h, N = 3)	change in acetyl-CoA concentration ([1]; 24 h, N = 3)	change in malate concentration ([1]; 24 h, N = 3)	change in phosphoenolpyruvate (PEP) concentration ([1]; 24 h, N = 3)	increase in pyruvate compared to untreated wild-type ([1]; 24 h, N = 3) [fold]	increase in D-lactate accumulation compared to wild-type ([1]; 48 h post-treatment, at least three replicates) [fold]	growth inhibition at 10 µM [2]
TTCATGACGA [CPP-Syn6803ddh]	consistently low	minimal or no changes	minimal or no changes	minimal or no changes	2.5	3	
CTCATAGATC [CPP-ncPNA]							no growth inhibition
